An excerpt weighted towards active compounds, which were near 2.1% of everything screened.
Arbovirus anti: arbovirus infection inhibition | inhibition, % at 10 µM | arbovirus infection cell-based antiviral screen | 0.37% of 200,000 active; in the data active = inhibition above about 30%
RBBP9 inhibitor: human RBBP9 hydrolase inhibition. O75884. recombinant RBBP9, FP-Rh probe fluorescence polarization. inhibition, % at 7.94 µM. 0.2% of 220,000 active;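 active = inhibition above the campaign mean of all tested compounds plus 3 SD, cut at about 14% in these data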;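 note: plate controls were DMSO wells with RBBP9 for no effect and wells lacking RBBP9 protein for full effect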
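Test system: recombinant human RBBP9; Timing: 30 min then 45 min, 25 °C; Detection: fluorescence polarization; Control set: RBBP9 with DMSO as uninhibited control, no-protein wells as full inhibition; Compound dosing: one concentration, 7.94 µM nominal, 0.794% DMSO; Probe or stimulus: FP-Rh activity-based probe, 375 nM before mixing.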
Autophagy HCS: autophagy modulation, high-content screen | 0.98% of 190,000 active | MEF GFP-LC3 puncta imaging; test concentration mostly 10 µM | calls only at 10 µM (by protocol);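 active = percentage of spot-positive cells more than 3 SD above its plate mean, without a fluorescence outlier flag or 80% toxicity; inconclusive = no clear call, values can overlap the other calls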;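 note: spot-positive cell cutoff set from DMSO-treated cells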
Insulin prom inh: TRM-6 insulin promoter activity inhibition; TRM-6 cells, insulin promoter-eGFP reporter, imaging; reporter expression induced with tamoxifen; inhibition, % at 2 µM; 0.9% of 130,000 active; AID 1273;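 active = inhibition above the mean plus 3 SD, with well images judged a real hit on visual review, cut at about 60% in these data, passing the limit was not always enough; inconclusive = inhibition over the cutoff but images rejected on review; inactive = inhibition not above the cutoff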
Insulin prom up: MIN6 insulin promoter up-regulation | MIN6 insulin promoter-GFP reporter, high-content imaging; hits give high values | z-score at 5 µM | 0.3% of 190,000 active | AID 1625;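 active = z-score above 3 at 5 µM with at least 500 cells counted in the well; inconclusive = wells under 500 cells, flagged as cytotoxic or low count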
PKD1 kinase inh: PKD1 (human) kinase inhibition | Q15139 | PKD1 kinase fluorescence polarization assay | inhibition, % (no concentration beside the values) | 0.056% of 200,000 active | AID 797; in the data active = inhibition above about 50%
Starred values were filed as active, the others as inactive.

Results for Clc1cccc(-c2cc3nc4c(c(NCc5ccco5)n3n2)CCCC4)c1 ?
Arbovirus anti: 34*; RBBP9 inhibitor: -7; Autophagy HCS: inactive; Insulin prom up: -1.8; PKD1 kinase inh: 7

Results for Cc1cc(S(=O)(=O)N2CCN=C2c2ccccc2)c(C)cc1Cl ?
Arbovirus anti: -3; RBBP9 inhibitor: -5; Autophagy HCS: inactive; Insulin prom inh: -47; Insulin prom up: -0.22; PKD1 kinase inh: -9

What do the screens show for `COc1ccccc1C(=O)C1CCCN(C(=O)CSc2ccccn2)C1` (stereo not given)?
Arbovirus anti: 3; RBBP9 inhibitor: 2; Autophagy HCS: inactive; Insulin prom up: -0.1; PKD1 kinase inh: -3

Results for C=CCN(CC=C)C(=S)NC(=O)Cc1cccc2ccccc12 ?
Arbovirus anti: 56*; RBBP9 inhibitor: -3; Autophagy HCS: inactive; Insulin prom up: -0.06; PKD1 kinase inh: -8

What do the screens show for `COc1ccc(OC)c2[nH]c(=O)c(CCNC(=O)c3ccc(S(=O)(=O)N(C)C)cc3)cc12`?
Arbovirus anti: 1; RBBP9 inhibitor: -9; Autophagy HCS: inactive; Insulin prom inh: 91*; Insulin prom up: -0.11; PKD1 kinase inh: -4

What do the screens show for `Clc1ccc(C2=CSC3=NCCN23)cc1Cl`?
Arbovirus anti: -23; RBBP9 inhibitor: 2; Autophagy HCS: active; Insulin prom inh: -3; Insulin prom up: -0.24; PKD1 kinase inh: 4

How did CC(C)OC(=O)C(C)Nc1n[nH]c(=S)[nH]c1=O (stereo not given) do in these assays?
Arbovirus anti: 9; RBBP9 inhibitor: -6; Autophagy HCS: inactive; Insulin prom up: 0.25; PKD1 kinase inh: 5

Results for Cn1c(C(=O)N2COCC2(C)C)cc2c(=O)n3ccccc3nc21 ?
Arbovirus anti: 6; RBBP9 inhibitor: -3; Autophagy HCS: inactive; Insulin prom inh: -7; Insulin prom up: 0.14; PKD1 kinase inh: 0

Results for O=C(COc1c(Br)cc(Br)c2cccnc12)N1CCc2ccccc2C1 ?
Arbovirus anti: -43; RBBP9 inhibitor: -7; Autophagy HCS: inactive; Insulin prom inh: 8; Insulin prom up: -0.8; PKD1 kinase inh: -2

Results for O=[N+]([O-])c1ccc(Cl)cc1N1CCOCC1 ?
Arbovirus anti: -3; RBBP9 inhibitor: -12; Autophagy HCS: inactive; Insulin prom inh: 11; PKD1 kinase inh: 4

Results for CCOc1ccc(C2Nc3cccc4cccc(c34)N2)cc1OC ?
Arbovirus anti: 8; RBBP9 inhibitor: 4; Autophagy HCS: inactive; Insulin prom inh: 7; Insulin prom up: 0.68; PKD1 kinase inh: -9

What do the screens show for `Cc1nn(-c2cccc(Cl)c2)c2nc(C(F)(F)F)[nH]c(=O)c12`?
Arbovirus anti: 30; RBBP9 inhibitor: -5; Autophagy HCS: inactive; Insulin prom up: 0.67; PKD1 kinase inh: -5

Results for CC1=NN(c2ccccc2)C(=O)C1N=Nc1ccc(C)cc1 (stereo not given) ?
Arbovirus anti: 0; RBBP9 inhibitor: 0; Autophagy HCS: inactive; Insulin prom inh: -44; Insulin prom up: -0.16; PKD1 kinase inh: -5

How did CCOC(=O)C1=C(C)NC(=S)N(C(C)=O)C1c1ccc(Cl)cc1 (stereo not given) do in these assays?
Arbovirus anti: -14; RBBP9 inhibitor: -13; Autophagy HCS: inactive; Insulin prom inh: -14; PKD1 kinase inh: -4

What do the screens show for `CCOC(=O)CNC(=O)c1cnn2cccnc12`?
Arbovirus anti: -2; RBBP9 inhibitor: -4; Autophagy HCS: inactive; Insulin prom inh: -24; PKD1 kinase inh: -8

Results for CCc1ccc2[nH]c(=O)c(CN(Cc3ccc(OC)cc3)Cc3nnnn3CCOC)cc2c1 ?
Arbovirus anti: -6; RBBP9 inhibitor: -6; Autophagy HCS: active; Insulin prom up: -2.8; PKD1 kinase inh: -13

How did CCOc1cccc2cc(-c3csc(NC(=O)CCC(=O)N4CCC(C)CC4)n3)c(=O)oc12 do in these assays?
Arbovirus anti: -8; RBBP9 inhibitor: 0; Autophagy HCS: active; Insulin prom inh: 36; Insulin prom up: -0.37; PKD1 kinase inh: -2

How did Cc1cccc(NC2=Nc3ccccc3N3C2=Nc2c(c(C)nn2-c2ccccc2)C3c2ccc(O)c(O)c2)c1 (stereo not given) do in these assays?
Arbovirus anti: -42; RBBP9 inhibitor: -14; Autophagy HCS: inactive; Insulin prom inh: 19; Insulin prom up: -0.18; PKD1 kinase inh: 1

What do the screens show for `Cc1ccc(NC(=O)/C=C/c2ccc([N+](=O)[O-])s2)cc1`?
Arbovirus anti: 4; RBBP9 inhibitor: -11; Autophagy HCS: inactive; Insulin prom inh: -270; Insulin prom up: 17*; PKD1 kinase inh: -7

How did Cc1cccc(C(=O)N2CCN(C(=O)c3cccc(C)c3)C(C)C2)c1 (stereo not given) do in these assays?
Arbovirus anti: -3; RBBP9 inhibitor: 1; Autophagy HCS: active; Insulin prom inh: 4; PKD1 kinase inh: -3

Screening results: PubChem BioAssay, several laboratories
